Data from ChEMBL document CHEMBL1833966, “Synthesis and evaluation of quinazolin-4-ones as hypoxia-inducible factor-1α inhibitors” (Bioorg Med Chem Lett, 2011).
Calls of active or inactive are those of the source. The calls are words filed in the database; no cut-off is given here.

system: ME-180; test: Inhibition of hypoxia-induced HIF1alpha protein accumulation in human HRE-bla-ME180 cells at 1 uM after 17 hrs by Western blot analysis; assay type: functional, cell-based; conditions: not given
How it was run: (§1)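 HRE-bla ME-180 cells, 1 × 10^6 per well, cultured 6 h, then exposed 17 h to compound in DMSO at 1% oxygen; DMSO under normal atmosphere as negative control. Lysis on ice with protease inhibitor, centrifugation, 25 ug protein on 10% Tris-Glycine SDS-PAGE, PVDF transfer. Blotted with anti-HIF-1α (1:250), β-actin (1:5000) loading control, HRP secondary, luminol detection.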

How did the inhibition turn out when `CCOc1ccccc1-n1c(CN2CCOCC2)nc2ccccc2c1=O` was run?
Its inhibition is “inactive”.

For `CCOc1ccccc1-n1c(CN2CCNCC2)nc2ccccc2c1=O`, which inhibition is on record?
The inhibition was “Active”.

target: T1, Hypoxia-inducible factor 1-alpha (Homo sapiens, UniProt Q16665); test: Ratio of NCGC00056044 IC50 to compound IC50 for hypoxia-induced HIF1alpha activation in human ME180 cells by HRE3-Bla-[…] reporter gene assay; assay type: cell-based; conditions: ME-180
Target sequence in this assay (Q16665 whole entry, looked up): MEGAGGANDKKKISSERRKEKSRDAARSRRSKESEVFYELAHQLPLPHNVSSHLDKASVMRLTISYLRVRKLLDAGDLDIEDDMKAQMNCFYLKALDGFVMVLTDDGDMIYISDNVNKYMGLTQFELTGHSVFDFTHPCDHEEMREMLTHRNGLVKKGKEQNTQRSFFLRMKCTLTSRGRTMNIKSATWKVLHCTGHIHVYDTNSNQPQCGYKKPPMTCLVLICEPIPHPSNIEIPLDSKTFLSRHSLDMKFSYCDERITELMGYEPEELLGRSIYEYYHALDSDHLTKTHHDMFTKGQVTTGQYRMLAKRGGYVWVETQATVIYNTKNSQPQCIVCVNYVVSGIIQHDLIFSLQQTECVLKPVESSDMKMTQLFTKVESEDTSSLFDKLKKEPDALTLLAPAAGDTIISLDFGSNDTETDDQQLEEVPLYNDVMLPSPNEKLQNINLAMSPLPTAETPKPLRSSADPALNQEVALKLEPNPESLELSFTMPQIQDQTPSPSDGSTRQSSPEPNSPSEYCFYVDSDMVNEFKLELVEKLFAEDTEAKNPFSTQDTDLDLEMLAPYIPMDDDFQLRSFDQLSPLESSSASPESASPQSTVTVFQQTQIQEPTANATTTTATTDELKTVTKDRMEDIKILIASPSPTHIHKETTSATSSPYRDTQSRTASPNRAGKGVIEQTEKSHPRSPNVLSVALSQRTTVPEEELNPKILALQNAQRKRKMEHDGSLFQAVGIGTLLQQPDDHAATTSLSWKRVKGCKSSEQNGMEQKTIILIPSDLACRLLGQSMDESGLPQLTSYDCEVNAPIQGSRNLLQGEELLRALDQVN

Which Ratio IC50 does the source give for `CCOc1ccccc1-n1c(CN2CCNCC2)nc2ccccc2c1=O` here?
The Ratio IC50 was 5.

target: T1, Hypoxia-inducible factor 1-alpha; test: Inhibition of hypoxia-induced HIF1alpha activation in human ME180 cells by HRE3-Bla-[…] reporter gene assay; assay type: cell-based, ME-180; conditions: me-180
How it was run: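 HRE-bla ME-180 reporter cells, 2500 per well, given compound by pin transfer (261-fold dilution), then held 17 h at 37 °C under 1% oxygen. LiveBLAzer B/G FRET β-lactamase substrate added, 2.5 h at room temperature; fluorescence read at 405 nm excitation, 460 and 530 nm emission. IC50 is the mean of three independent experiments.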
Target sequence in this assay (Q16665 whole entry): as the sequence (Q16665 whole entry, looked up) above

`O=C(c1ccco1)N1CCN(Cc2nc3ccccc3c(=O)n2-c2ccccc2C(F)(F)F)CC1` was tested. Which IC50 did it give?
The IC50 was “Not Active”.

With `CCOc1ccccc1-n1c(CN2CCN(C(=O)c3ccco3)CC2)nc2ccc(I)cc2c1=O` as the compound, how does the IC50 read?
The IC50 was “Not Active”.

With `CCOc1ccccc1-n1c(CN2CCN(C(=O)c3ccco3)CC2)nc2cccc(OC)c2c1=O` as the compound, how does the IC50 read?
The IC50 was “Not Active”.

How did the IC50 turn out when `O=C(c1ccco1)N1CCN(Cc2nc3ccccc3c(=O)n2-c2ccccc2[N+](=O)[O-])CC1` was run?
Its IC50 is “Not Active”.

For `O=C(c1ccco1)N1CCN(Cc2nc3ccccc3c(=O)n2-c2ccc(F)cc2)CC1`, which IC50 is on record?
Its IC50 is “Not Active”.

How did the IC50 turn out when `O=C(c1ccco1)N1CCN(Cc2nc3ccccc3c(=O)n2-c2ccccc2Cl)CC1` was run?
The IC50 was “Not Active”.

`CC(C)(C)c1ccccc1-n1c(CN2CCN(C(=O)c3ccco3)CC2)nc2ccccc2c1=O` was tested. Which IC50 did it give?
The IC50 was “Not Active”.

Which IC50 does the source give for `COc1ccc(-n2c(CN3CCNCC3)nc3ccccc3c2=O)cc1` here?
The IC50 was “Not Active”.

`O=C(c1ccco1)N1CCN(Cc2nc3ccccc3c(=O)n2-c2ccccc2F)CC1` was tested. Which IC50 did it give?
Its IC50 is “Not Active”.

How did the IC50 turn out when `O=C(c1ccco1)N1CCN(Cc2nc3ccccc3c(=O)n2-c2ccccc2)CC1` was run?
Its IC50 is “Not Active”.

How did the IC50 turn out when `CCOc1ccccc1-n1c(CN2CCCCC2)nc2ccccc2c1=O` was run?
Its IC50 is “Not Active”.

`Cc1ccccc1-n1c(CN2CCN(C(=O)c3ccco3)CC2)nc2ccccc2c1=O` was tested. Which IC50 did it give?
The IC50 was “Not Active”.

How did the IC50 turn out when `O=C(c1ccco1)N1CCN(Cc2nc3ccccc3c(=O)n2-c2ccccc2Oc2ccccc2)CC1` was run?
The IC50 was “Not Active”.

With `CCOc1ccccc1-n1c(CN2CCN(C(=O)c3ccco3)CC2)nc2cc(OC)c(OC)cc2c1=O` as the compound, how does the IC50 read?
The IC50 was “Not Active”.

Which IC50 does the source give for `O=C(c1ccco1)N1CCN(Cc2nc3ccccc3c(=O)n2-c2ccccc2OCc2ccccc2)CC1` here?
Its IC50 is “Not Active”.

same assay, conditions: read-out: IC50

For `COc1ccc([N+](=O)[O-])cc1-n1c(CN2CCNCC2)nc2ccccc2c1=O`, which IC50 is on record?
The IC50 was 4.2 µM.

For `CCOc1ccccc1-n1c(CN2CCCNCC2)nc2ccccc2c1=O`, which IC50 is on record?
The IC50 was 0.16 µM.

For `CC(C)COc1ccccc1-n1c(CN2CCNCC2)nc2ccccc2c1=O`, which IC50 is on record?
The IC50 was 6.2 µM.

`CCOc1ccccc1-n1c(CN2CCN(Cc3ccccc3)CC2)nc2ccccc2c1=O` was tested. Which IC50 did it give?
Its IC50 is 27.5 µM.

For `CCOc1ccccc1-n1c(CN2CCOCC2)nc2ccccc2c1=O`, which IC50 is on record?
The IC50 was 27.6 µM.

With `CCOc1ccccc1-n1c(CN2CCN(C(=O)c3ccccc3)CC2)nc2ccccc2c1=O` as the compound, how does the IC50 read?
The IC50 was 1.7 µM.

`CCOc1ccccc1-n1c(CN2CCN(C)CC2)nc2ccccc2c1=O` was tested. Which IC50 did it give?
Its IC50 is 0.81 µM.

Which IC50 does the source give for `O=c1c2ccccc2nc(CN2CCNCC2)n1-c1ccccc1OCc1ccccc1` here?
Its IC50 is 22.9 µM.

Which IC50 does the source give for `COc1ccc(C(F)(F)F)cc1-n1c(CN2CCNCC2)nc2ccccc2c1=O` here?
The IC50 was 0.2 µM.

With `CCOc1ccccc1-n1c(CC2CCN(C(=O)c3ccco3)CC2)nc2ccccc2c1=O` as the compound, how does the IC50 read?
Its IC50 is 27.6 µM.

`CCOc1ccccc1-n1c(CN2CCNCC2)nc2ccccc2c1=O` was tested. Which IC50 did it give?
The IC50 was 0.09 µM.

With `CCOc1ccccc1-n1c(CN2CCN(C(C)=O)CC2)nc2ccccc2c1=O` as the compound, how does the IC50 read?
The IC50 was 0.47 µM.

Which IC50 does the source give for `CCNc1ccccc1-n1c(CN2CCNCC2)nc2ccccc2c1=O` here?
Its IC50 is 4.1 µM.

Which IC50 does the source give for `CCOC(=O)N1CCN(Cc2nc3ccccc3c(=O)n2-c2ccccc2OCC)CC1` here?
Its IC50 is 9.4 µM.

How did the IC50 turn out when `COc1ccccc1-n1c(CN2CCN(C(=O)c3ccco3)CC2)nc2ccccc2c1=O` was run?
The IC50 was 3.3 µM.

For `CCOc1ccccc1-n1c(CN2CCN(C(=O)c3ccco3)CC2)nc2cccc(C)c2c1=O`, which IC50 is on record?
Its IC50 is 1.2 µM.

How did the IC50 turn out when `CCSc1ccccc1-n1c(CN2CCNCC2)nc2ccccc2c1=O` was run?
The IC50 was 3.5 µM.

Which IC50 does the source give for `CCOc1ccccc1-n1c(CN2CCN(C(=O)c3ccco3)CC2)nc2ccccc2c1=O` here?
Its IC50 is 0.43 µM.

system: ME-180; test: Inhibition of hypoxia-induced HIF1alpha protein accumulation in human HRE-bla-ME180 cells at 10 uM after 17 hrs by Western blot analysis; assay type: functional, cell-based; conditions: not given; how it was run: as §1

For `CCOc1ccccc1-n1c(CN2CCOCC2)nc2ccccc2c1=O`, which inhibition is on record?
The inhibition was “Active”.
